Results published in ChEMBL document CHEMBL1914440, “Discovery of potent, selective, and orally bioavailable alkynylphenoxyacetic acid CRTH2 (DP2) receptor antagonists for the treatment of allergic inflammatory diseases” (J Med Chem, 2011).
Converted amounts (≈) assume the structure as drawn. The source made the active and inactive calls. The rule behind the calls is not given here.

Legend:
[1] = biological target: T1, Prostaglandin D2 receptor 2 (Homo sapiens, UniProt Q9Y5Y4); assay: Displacement of [3H]PGD2 from human CRTH2 expressed in chinese hamster CHO cells by liquid scintillation counting; type: cell-based
T1 sequence (Q9Y5Y4 whole entry): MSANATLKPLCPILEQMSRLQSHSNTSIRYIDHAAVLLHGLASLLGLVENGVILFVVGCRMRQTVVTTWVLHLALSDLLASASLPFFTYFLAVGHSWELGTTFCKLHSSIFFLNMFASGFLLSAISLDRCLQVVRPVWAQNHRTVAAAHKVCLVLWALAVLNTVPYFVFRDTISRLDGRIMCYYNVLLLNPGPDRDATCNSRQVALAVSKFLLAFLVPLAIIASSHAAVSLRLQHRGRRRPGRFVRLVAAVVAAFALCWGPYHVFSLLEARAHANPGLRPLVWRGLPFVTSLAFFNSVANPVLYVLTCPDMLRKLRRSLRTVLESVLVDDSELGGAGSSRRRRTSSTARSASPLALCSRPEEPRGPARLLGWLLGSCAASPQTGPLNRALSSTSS
Outline: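 Scintillation proximity competition assay: 2–5 μg human CRTH2 cell membranes, 1.5 nM [3H]PGD2, WGA-SPA beads, 10 mM HEPES/KOH pH 7.4, 10 mM MnCl2, protease inhibitors, 1% DMSO; 90 min, room temperature, shaking. Nonspecific binding defined with 1 μM PGD2. Ki by Cheng–Prusoff, mean of ≥3 independent dose–response experiments.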

[2] = biological target: T2, Prostaglandin D2 receptor 2 (Mus musculus, UniProt Q9Z2J6); assay: Displacement of [3H]PGD2 from mouse CRTH2 expressed in human HEK cells by liquid scintillation counting; type: cell-based, HEK293
T2 sequence (Q9Z2J6 whole entry): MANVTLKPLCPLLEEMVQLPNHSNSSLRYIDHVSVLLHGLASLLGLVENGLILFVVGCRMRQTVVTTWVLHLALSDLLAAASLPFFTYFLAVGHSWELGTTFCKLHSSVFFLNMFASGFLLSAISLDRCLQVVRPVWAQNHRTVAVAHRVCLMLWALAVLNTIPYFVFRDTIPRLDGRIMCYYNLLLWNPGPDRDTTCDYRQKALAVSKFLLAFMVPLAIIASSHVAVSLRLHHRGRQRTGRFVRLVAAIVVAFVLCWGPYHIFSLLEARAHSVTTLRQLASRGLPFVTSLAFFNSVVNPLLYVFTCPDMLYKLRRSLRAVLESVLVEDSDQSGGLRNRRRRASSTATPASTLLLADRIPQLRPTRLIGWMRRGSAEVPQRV
Outline: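 Mouse CRTH2 cDNA stably expressed in HEK293(EBNA) cells (hygromycin-selected) and membranes made by nitrogen cavitation. SPA competition uses 2–5 μg membranes, 1.5 nM [3H]PGD2, HEPES/KOH pH 7.4 with 10 mM MnCl2, 1% DMSO, 90 min at room temperature. Nonspecific binding defined with 1 μM PGD2. Ki by Cheng–Prusoff, ≥3 independent experiments.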

[3] = biological target: T1, Prostaglandin D2 receptor 2; assay: Antagonist activity human CRTH2 expressed in chinese hamster CHO cells assessed as inhibition of PGD2-induced [35S]GTPgamma binding by liquid scintillation counting; type: functional, cell-based
Outline: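 10 μg human CRTH2 membranes in 20 mM HEPES/KOH pH 7.4, 10 mM MgCl2, 10 μg/mL saponin, 3 μM GDP, 150 mM NaCl, 2% DMSO, 30 °C. Preincubated 10 min, then 0.15 nM [35S]GTPγS for 30 min; stopped by centrifugation. Antagonism tested against 80 nM PGD2. Nonspecific binding with 10 μM GTPγS. Run without BSA.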

[4] = biological target: Prostaglandin E2 receptor EP2 subtype (Homo sapiens) (UniProt P43116); assay: Inhibition of EP2 receptor at 10 uM
Outline: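 Selectivity screen: panel of 50 receptor and ion-channel targets, tested at 10 μM; EP2 by binding assay; GABA-gated Cl− channel from rat. Result expressed as % inhibition.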

[5] = Percentage unbound in human plasma; type: ADME, cell-free
[6] = Percentage unbound in rat plasma; type: ADME, cell-free
[7] = Percentage unbound in mouse plasma; type: ADME, cell-free
[8] = Intrinsic clearance in human liver microsomes assessed per mg of protein at 1 uM by LC/MS/MS analysis; type: ADME, Microsome
[9] = Intrinsic clearance in rat liver microsomes assessed per mg of protein at 1 uM by LC/MS/MS analysis; type: ADME, Microsome
[10] = Apparent permeability across human Caco2 cells at 1 uM after 2 hrs by LC/MS/MS analysis; type: ADME, cell-based; conditions: Caco-2
[11] = Clearance in BALB/c mouse at 5 mg/kg, po by LC/MS/MS analysis; type: ADME, organism-based; set-up: dose 5 mg/kg, route oral; conditions: in vivo
[12] = Oral bioavailability in BALB/c mouse at 5 mg/kg by LC/MS/MS analysis; type: ADME, organism-based; conditions: in vivo
Outline: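 Mouse PK after a 5 mg/kg oral dose.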

[13] = Solubility of the compound at pH 7.4; type: physicochemical; conditions: buffer
[14] = Solubility of the compound at pH 1.2; type: physicochemical; conditions: buffer
[15] = Half life in BALB/c mouse at 1 mg/kg, iv by LC/MS/MS analysis; type: ADME, organism-based; set-up: dose 1 mg/kg, route intravenous; conditions: in vivo
[16] = Half life in BALB/c mouse at 5 mg/kg, po by LC/MS/MS analysis; type: ADME, organism-based; set-up: dose 5 mg/kg, route oral; conditions: in vivo
[17] = AUC in BALB/c mouse at 5 mg/kg, po by LC/MS/MS analysis; type: ADME, organism-based; set-up: dose 5 mg/kg, route oral; conditions: plasma
[18] = biological target: T3, Prostaglandin D2 receptor (Homo sapiens, UniProt Q13258); assay: Binding affinity to DP1
T3 sequence (Q13258 whole entry): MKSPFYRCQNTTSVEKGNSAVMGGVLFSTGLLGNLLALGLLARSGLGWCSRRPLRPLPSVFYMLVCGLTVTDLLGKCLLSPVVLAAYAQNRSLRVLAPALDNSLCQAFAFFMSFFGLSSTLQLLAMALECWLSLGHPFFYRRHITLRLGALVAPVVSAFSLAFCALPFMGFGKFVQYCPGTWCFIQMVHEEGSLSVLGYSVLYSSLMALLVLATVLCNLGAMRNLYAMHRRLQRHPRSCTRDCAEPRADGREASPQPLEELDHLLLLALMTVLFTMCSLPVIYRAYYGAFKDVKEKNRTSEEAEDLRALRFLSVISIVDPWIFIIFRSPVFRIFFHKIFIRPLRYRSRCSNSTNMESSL

[19] = biological target: Aldo-keto reductase family 1 member B1 (Homo sapiens, UniProt P15121); assay: Antagonist activity at AR; type: functional
Mus musculus [20] = assay: Antiinflammatory activity in BALB/c mouse model assessed as inhibition of ovalbumin-induced eosinophil accumulation in bronchoalveolar lavage fluid at 3 mg/kg, po administered 1 hr prior to and 7 hrs after ovalbumin challenge for 3 days measured 8 hrs after final dose by cell counting; type: functional; conditions: Lung
Outline: (§1)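 Compound given by oral gavage 1 h before and 7 h after each challenge. BAL taken 8 h after the last challenge. Total cells counted by hemocytometer; eosinophils counted on DiffQuik-stained cytospins. Reported as mean % inhibition ± SEM.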

Mus musculus [21] = assay: Antiinflammatory activity in BALB/c mouse model assessed as inhibition of ovalbumin-induced eosinophil accumulation in bronchoalveolar lavage fluid at 10 mg/kg, po administered 1 hr prior to and 7 hrs after ovalbumin challenge for 3 days measured 8 hrs after final dose by cell counting; type: functional; conditions: Lung; outline: as §1
Mus musculus [22] = assay: Antiinflammatory activity in BALB/c mouse model assessed as inhibition of ovalbumin-induced eosinophil accumulation in bronchoalveolar lavage fluid at 30 mg/kg, po administered 1 hr prior to and 7 hrs after ovalbumin challenge for 3 days measured 8 hrs after final dose by cell counting; type: functional; conditions: Lung; outline: as §1
Mus musculus [23] = assay: Antiinflammatory activity in BALB/c mouse contact hypersensitivity model assessed as inhibition of FITC-mediated ear swelling at 3 mg/kg, po administered 1 hr prior to and 7 hrs after the FITC-challenge measured 24 hrs after final dose; type: functional
Outline: (§2)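 Female 9-week-old BALB/c mice sensitized on days 0 and 1 with 0.5% FITC in acetone/dibutyl phthalate (sham group: vehicle only). Right ear challenged on day 6 with 0.5% FITC. Compound given by oral gavage 1 h before and 7 h after challenge. Ear thickness measured before and 24 h after challenge. Reported as mean % inhibition ± SEM.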

Mus musculus [24] = assay: Antiinflammatory activity in BALB/c mouse contact hypersensitivity model assessed as inhibition of FITC-mediated ear swelling at 10 mg/kg, po administered 1 hr prior to and 7 hrs after the FITC-challenge measured 24 hrs after final dose; type: functional; outline: as §2
Mus musculus [25] = assay: Antiinflammatory activity in BALB/c mouse contact hypersensitivity model assessed as inhibition of FITC-mediated ear swelling at 30 mg/kg, po administered 1 hr prior to and 7 hrs after the FITC-challenge measured 24 hrs after final dose; type: functional; outline: as §2
[26] = biological target: T3, Prostaglandin D2 receptor; assay: Antagonist activity at DP1 by cAMP functional assay
Outline: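 DP1 functional antagonism measured in a cAMP assay.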

Mus musculus [27] = assay: Antiinflammatory activity in BALB/c mouse model assessed as inhibition of ovalbumin-induced eosinophil accumulation in bronchoalveolar lavage fluid at 1 mg/kg, ip administered 1 hr prior to and 7 hrs after ovalbumin challenge for 3 days measured 8 hrs after final dose by cell counting; type: functional; conditions: Lung, route intraperitoneal
Outline: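 BALB/c mice were immunised with ovalbumin ip on days 0 and 7, then challenged with aerosolised ovalbumin for 30 min on days 15, 16 and 17. Bronchoalveolar lavage was done 8 h after the last challenge. Total cells were counted by haemocytometer, and eosinophils by differential count on DiffQuik-stained cytospins. Results are given as % inhibition, mean ± SEM.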

Mus musculus [28] = assay: Antiinflammatory activity in BALB/c mouse contact hypersensitivity model assessed as inhibition of FITC-mediated ear swelling at 5 mg/kg, ip administered 1 hr prior to and 7 hrs after the FITC-challenge measured 24 hrs after final dose

Chain of Prostaglandin E2 receptor EP2 subtype (Homo sapiens) (P43116 whole entry): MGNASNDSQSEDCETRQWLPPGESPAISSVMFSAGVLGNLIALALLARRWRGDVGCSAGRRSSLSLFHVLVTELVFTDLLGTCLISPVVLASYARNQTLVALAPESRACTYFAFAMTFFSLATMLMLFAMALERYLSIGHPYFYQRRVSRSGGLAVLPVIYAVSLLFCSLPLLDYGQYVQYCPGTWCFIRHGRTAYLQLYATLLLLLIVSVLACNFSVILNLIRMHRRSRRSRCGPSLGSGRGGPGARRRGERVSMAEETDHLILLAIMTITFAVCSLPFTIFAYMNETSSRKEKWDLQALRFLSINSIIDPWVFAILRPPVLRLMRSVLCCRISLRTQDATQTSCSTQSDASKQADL

Which Ki [1] does the source give for `CCCS(=O)(=O)c1ccc(C)c(C#Cc2cc(Cl)ccc2OCC(=O)O)c1` here?
Its Ki is 2 nM.

What about the Ki [2] of the same molecule?
The Ki was 2.4 nM.

What about the IC50 [3] of the same molecule?
Its IC50 is 7 nM.

What about the inhibition [4] of the same molecule?
Its inhibition is 54%.

What about the fraction unbound [5] of the same molecule?
Its fraction unbound is 0.004.

What about the fraction unbound [6] of the same molecule?
The fraction unbound was 0.004.

And the fraction unbound [7]?
The fraction unbound was 0.008.

What about the microsomal CLint at 1 µM [8] of the same molecule?
The microsomal CLint at 1 µM was less than 10 µL/min/mg.

What about the microsomal CLint at 1 µM [9] of the same molecule?
Its microsomal CLint at 1 µM is less than 10 µL/min/mg.

What about the Papp at 2 h, 1 µM [10] of the same molecule?
Its Papp at 2 h, 1 µM is 5.2 ×10⁻⁶ cm/s.

And the CL/F [11]?
The CL/F was 16.7 mL/min/kg.

What about the bioavailability [12] of the same molecule?
Its bioavailability is 80%.

And the solubility [13]?
Its solubility is 242 µg/mL (≈ 595 µM).

And the solubility [14]?
Its solubility is less than 2 µg/mL.

What about the half-life [15] of the same molecule?
Its half-life is 1.7 h.

What about the half-life [16] of the same molecule?
Its half-life is 3.9 h.

What about the AUC [17] of the same molecule?
The AUC was 3730 ng·h/mL.

And the Ki [18]?
The Ki was 1580 nM.

What about the IC50 [19] of the same molecule?
The IC50 was 172 nM.

And the inhibition in vivo at 3 mg/kg (Mus musculus [20])?
Its inhibition in vivo at 3 mg/kg is 29%.

And the inhibition in vivo at 10 mg/kg (Mus musculus [21])?
The inhibition in vivo at 10 mg/kg was 54%.

And the inhibition in vivo at 30 mg/kg (Mus musculus [22])?
Its inhibition in vivo at 30 mg/kg is 81%.

What about the inhibition in vivo at 3 mg/kg (Mus musculus [23]) of the same molecule?
Its inhibition in vivo at 3 mg/kg is 23%.

And the inhibition in vivo at 10 mg/kg (Mus musculus [24])?
Its inhibition in vivo at 10 mg/kg is 56%.

What about the inhibition in vivo at 30 mg/kg (Mus musculus [25]) of the same molecule?
Its inhibition in vivo at 30 mg/kg is 52%.

And the IC50 [26]?
Its IC50 is 10000 nM.

What does the source list for `C[C@@H]1C[C@H]2[C@@H]3CCC4=CC(=O)C=C[C@]4(C)[C@@]3(F)[C@@H](O)C[C@]2(C)[C@@]1(O)C(=O)CO` [DEXAMETHASONE]?
inhibition in vivo at 1 mg/kg (Mus musculus [27]): 90%; inhibition (Mus musculus [28]): Active
